Assay [1] can be described thus: Concentration that causes 50% inhibition of mammalian alpha-glucosidase (endoplasmic reticulum glucosidase II) was determined in rat liver; NI is less than 50 % inhibition at 1000 uM.
In assay [2] the target is T1, Beta-galactosidase (Bos taurus, UniProt Q58D55).
T1 sequence (Q58D55 whole entry): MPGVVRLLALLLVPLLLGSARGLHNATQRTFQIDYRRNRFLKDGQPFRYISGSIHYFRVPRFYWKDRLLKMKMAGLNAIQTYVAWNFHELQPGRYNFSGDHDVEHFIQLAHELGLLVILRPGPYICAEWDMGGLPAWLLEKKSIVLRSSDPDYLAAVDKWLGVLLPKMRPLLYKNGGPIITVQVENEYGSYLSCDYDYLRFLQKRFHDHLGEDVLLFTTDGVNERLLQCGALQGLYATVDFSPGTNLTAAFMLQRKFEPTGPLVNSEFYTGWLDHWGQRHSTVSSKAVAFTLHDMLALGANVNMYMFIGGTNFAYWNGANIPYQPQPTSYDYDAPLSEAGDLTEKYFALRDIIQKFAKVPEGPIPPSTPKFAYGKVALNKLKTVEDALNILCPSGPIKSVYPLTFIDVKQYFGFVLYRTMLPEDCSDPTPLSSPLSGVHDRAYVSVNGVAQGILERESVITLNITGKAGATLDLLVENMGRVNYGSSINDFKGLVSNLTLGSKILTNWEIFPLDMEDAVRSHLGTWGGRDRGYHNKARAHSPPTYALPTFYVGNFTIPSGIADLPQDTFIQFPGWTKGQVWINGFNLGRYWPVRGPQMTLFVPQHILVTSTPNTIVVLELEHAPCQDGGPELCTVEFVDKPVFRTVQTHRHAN
Put plainly: Concentration that causes 50% inhibition of mammalian lysosomal beta-galactosidase was determined in bovine liver; NI is less than 50 % inhibition at 1000 uM.

Assay [3] concerns the target T2, Trehalase (Rattus norvegicus, UniProt O70282).
T2 sequence (O70282 whole entry): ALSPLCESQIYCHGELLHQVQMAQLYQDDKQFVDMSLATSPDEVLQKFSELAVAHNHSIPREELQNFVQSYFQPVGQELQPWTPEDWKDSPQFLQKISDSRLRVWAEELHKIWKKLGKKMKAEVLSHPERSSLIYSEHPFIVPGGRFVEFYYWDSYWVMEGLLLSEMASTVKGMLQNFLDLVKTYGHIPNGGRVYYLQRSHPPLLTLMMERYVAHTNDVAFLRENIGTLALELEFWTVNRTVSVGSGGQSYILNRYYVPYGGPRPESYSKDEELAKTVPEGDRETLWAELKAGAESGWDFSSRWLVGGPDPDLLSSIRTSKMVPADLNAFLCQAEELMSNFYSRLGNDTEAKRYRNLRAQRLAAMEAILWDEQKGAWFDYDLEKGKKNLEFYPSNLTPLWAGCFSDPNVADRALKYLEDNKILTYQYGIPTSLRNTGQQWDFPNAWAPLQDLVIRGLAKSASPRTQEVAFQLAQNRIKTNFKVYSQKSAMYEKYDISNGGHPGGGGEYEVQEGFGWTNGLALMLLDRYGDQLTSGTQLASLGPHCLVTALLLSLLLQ
Put plainly: Concentration that causes 50% inhibition of mammalian trehalase was determined in rat intestine; NI is less than 50 % inhibition at 1000 uM.

Assay [4] deals with T3, Beta-galactosidase (Rattus norvegicus, UniProt D3ZUM4).
T3 sequence (D3ZUM4 whole entry): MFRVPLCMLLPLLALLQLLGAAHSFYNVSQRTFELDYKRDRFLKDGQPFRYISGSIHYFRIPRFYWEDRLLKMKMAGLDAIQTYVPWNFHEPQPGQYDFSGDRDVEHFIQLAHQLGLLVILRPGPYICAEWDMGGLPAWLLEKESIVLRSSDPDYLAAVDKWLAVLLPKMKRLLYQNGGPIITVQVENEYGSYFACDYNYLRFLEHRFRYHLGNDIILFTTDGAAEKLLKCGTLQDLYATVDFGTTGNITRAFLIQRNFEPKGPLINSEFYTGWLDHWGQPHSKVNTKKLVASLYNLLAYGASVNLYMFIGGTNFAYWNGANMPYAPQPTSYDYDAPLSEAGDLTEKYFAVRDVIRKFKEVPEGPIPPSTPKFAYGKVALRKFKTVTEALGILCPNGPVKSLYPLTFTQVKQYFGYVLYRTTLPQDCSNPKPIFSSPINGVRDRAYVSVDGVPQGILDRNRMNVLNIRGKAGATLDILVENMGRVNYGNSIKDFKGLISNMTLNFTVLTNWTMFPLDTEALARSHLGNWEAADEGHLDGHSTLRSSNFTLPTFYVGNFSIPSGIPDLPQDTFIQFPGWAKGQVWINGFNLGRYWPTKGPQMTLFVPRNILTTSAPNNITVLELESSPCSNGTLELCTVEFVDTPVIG
Nature of the assay: Concentration that causes 50% inhibition of mammalian lysosomal beta-galactosidase was determined in rat liver; NI is less than 50 % inhibition at 1000 uM.

The target of assay [5] is Lysosomal alpha-glucosidase (Rattus norvegicus, UniProt Q6P7A9). Put plainly: Concentration that causes 50% inhibition of mammalian alpha-glucosidase (lysosomal) was determined in rat liver; NI is less than 50 % inhibition at 1000 uM.
Assay [6] has as its target T1, Beta-galactosidase. Put plainly: Concentration that causes 50% inhibition of mammalian cytosolic beta-galactosidase was determined in bovine liver; NI is less than 50 % inhibition at 1000 uM.
Assay [7] concerns the target T3, Beta-galactosidase. Nature of the assay: Concentration that causes 50% inhibition of mammalian lactase beta-galactosidase was determined in rat intestine; NI is less than 50 % inhibition at 1000 uM.
Assay [8] deals with T3, Beta-galactosidase. Put plainly: Concentration that causes 50% inhibition of mammalian epididymal beta-galactosidase was determined in rat epididymis NI is less than 50 % inhibition at 1000 uM. In kind it is tissue-based.
Assay [9] deals with T3, Beta-galactosidase. Nature of the assay: Concentration that causes 50% inhibition of mammalian epididymal beta-galactosidase was determined in rat epididymis; NI is less than 50 % inhibition at 1000 uM. Type of assay: tissue-based.
The target in assay [10] is T4, Alpha-glucosidase (Bos taurus, UniProt Q9MYM4). Put plainly: Inhibition of mammalian alpha-glucosidase (lysosomal) was determined in bovine liver; NI is less than 50 % inhibition at 1000 uM.
Assay [11] deals with T2, Trehalase. Put plainly: Concentration that causes 50% inhibition of mammalian trehalase was determined in rat intestine; NI is less than 50 % inhibition at 1000 micro M.
A short description of assay [12]: Concentration that causes 50% inhibition of mammalian alpha-glucosidase (endoplasmic reticulum glucosidase II) was determined in rat liver NI is less than 50 % inhibition at 1000 uM. In kind it is tissue-based.
For assay [13], the target named is Lactase/phlorizin hydrolase (Rattus norvegicus, UniProt Q02401). Nature of the assay: Tested for competitive inhibition of rat intestinal lactase. The gist of the method:
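Brush border membranes from rat small intestine, assayed at pH 5.8 with lactose as substrate. Released D-glucose was measured colorimetrically by the D-glucose oxidase–peroxidase method. Ki and inhibition mode were determined.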

In assay [14] the target is T3, Beta-galactosidase. Nature of the assay: Concentration that causes 50% inhibition of mammalian lysosomal beta-galactosidase was determined in rat liverNI is less than 50 % inhibition at 1000 uM.
For assay [15], the target named is T2, Trehalase. Nature of the assay: Concentration that causes 50% inhibition of mammalian trehalase was determined in rat intestine.
For assay [16], the target named is T1, Beta-galactosidase. Put plainly: Concentration that causes 50% inhibition of mammalian cytosolic beta-galactosidase was determined in bovine liver NI is less than 50 % inhibition at 1000 uM. Type of assay: tissue-based.
In assay [17] the target is T1, Beta-galactosidase. Put plainly: Concentration that causes 50% inhibition of mammalian lysosomal beta-galactosidase was determined in bovine liver NI is less than 50 % inhibition at 1000 uM. Type of assay: tissue-based.
In assay [18] the target is T3, Beta-galactosidase. Put plainly: Concentration that causes 50% inhibition of mammalian beta-galactosidase was determined in rat epididymis; NI is less than 50 % inhibition at 1000 uM. Type of assay: tissue-based.
In assay [19] the target is T3, Beta-galactosidase. Nature of the assay: Concentration that causes 50% inhibition of mammalian beta-galactosidase was determined in rat intestine; NI is less than 50 % inhibition at 1000 uM.
Assay [20] can be described thus: Concentration that causes 50% inhibition of mammalian alpha-glucosidase (endoplasmic reticulum glucosidase II) was determined in rat liver. In kind it is tissue-based.
Assay [21] deals with T4, Alpha-glucosidase. Nature of the assay: Inhibition of mammalian alpha-glucosidase (lysosomal) was determined in bovine liver. In kind it is tissue-based.

Sequence of Lysosomal alpha-glucosidase (Q6P7A9 whole entry): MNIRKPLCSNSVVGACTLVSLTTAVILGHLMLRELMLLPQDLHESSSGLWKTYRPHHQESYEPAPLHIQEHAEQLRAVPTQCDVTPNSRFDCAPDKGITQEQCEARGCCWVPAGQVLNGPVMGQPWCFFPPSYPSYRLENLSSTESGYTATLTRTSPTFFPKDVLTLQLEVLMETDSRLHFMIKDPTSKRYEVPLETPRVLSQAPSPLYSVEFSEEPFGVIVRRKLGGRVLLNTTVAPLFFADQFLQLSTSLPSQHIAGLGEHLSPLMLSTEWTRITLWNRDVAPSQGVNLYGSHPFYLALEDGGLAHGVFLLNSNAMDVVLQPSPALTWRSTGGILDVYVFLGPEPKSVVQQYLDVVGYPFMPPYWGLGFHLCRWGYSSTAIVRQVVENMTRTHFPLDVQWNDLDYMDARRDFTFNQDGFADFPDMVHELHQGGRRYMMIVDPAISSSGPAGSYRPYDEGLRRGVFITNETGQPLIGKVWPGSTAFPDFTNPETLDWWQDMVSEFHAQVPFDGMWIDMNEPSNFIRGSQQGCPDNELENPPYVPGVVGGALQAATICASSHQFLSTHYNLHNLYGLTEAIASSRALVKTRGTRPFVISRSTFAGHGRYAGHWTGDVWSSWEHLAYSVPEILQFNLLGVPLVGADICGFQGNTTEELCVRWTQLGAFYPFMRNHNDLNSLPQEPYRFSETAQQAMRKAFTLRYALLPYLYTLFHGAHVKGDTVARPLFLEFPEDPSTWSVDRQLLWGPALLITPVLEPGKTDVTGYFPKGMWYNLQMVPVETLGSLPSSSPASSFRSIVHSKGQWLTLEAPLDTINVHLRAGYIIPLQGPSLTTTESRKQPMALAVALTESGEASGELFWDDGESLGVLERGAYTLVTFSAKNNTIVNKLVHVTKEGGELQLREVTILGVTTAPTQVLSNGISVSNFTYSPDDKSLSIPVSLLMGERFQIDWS
T4 sequence (Q9MYM4 whole entry): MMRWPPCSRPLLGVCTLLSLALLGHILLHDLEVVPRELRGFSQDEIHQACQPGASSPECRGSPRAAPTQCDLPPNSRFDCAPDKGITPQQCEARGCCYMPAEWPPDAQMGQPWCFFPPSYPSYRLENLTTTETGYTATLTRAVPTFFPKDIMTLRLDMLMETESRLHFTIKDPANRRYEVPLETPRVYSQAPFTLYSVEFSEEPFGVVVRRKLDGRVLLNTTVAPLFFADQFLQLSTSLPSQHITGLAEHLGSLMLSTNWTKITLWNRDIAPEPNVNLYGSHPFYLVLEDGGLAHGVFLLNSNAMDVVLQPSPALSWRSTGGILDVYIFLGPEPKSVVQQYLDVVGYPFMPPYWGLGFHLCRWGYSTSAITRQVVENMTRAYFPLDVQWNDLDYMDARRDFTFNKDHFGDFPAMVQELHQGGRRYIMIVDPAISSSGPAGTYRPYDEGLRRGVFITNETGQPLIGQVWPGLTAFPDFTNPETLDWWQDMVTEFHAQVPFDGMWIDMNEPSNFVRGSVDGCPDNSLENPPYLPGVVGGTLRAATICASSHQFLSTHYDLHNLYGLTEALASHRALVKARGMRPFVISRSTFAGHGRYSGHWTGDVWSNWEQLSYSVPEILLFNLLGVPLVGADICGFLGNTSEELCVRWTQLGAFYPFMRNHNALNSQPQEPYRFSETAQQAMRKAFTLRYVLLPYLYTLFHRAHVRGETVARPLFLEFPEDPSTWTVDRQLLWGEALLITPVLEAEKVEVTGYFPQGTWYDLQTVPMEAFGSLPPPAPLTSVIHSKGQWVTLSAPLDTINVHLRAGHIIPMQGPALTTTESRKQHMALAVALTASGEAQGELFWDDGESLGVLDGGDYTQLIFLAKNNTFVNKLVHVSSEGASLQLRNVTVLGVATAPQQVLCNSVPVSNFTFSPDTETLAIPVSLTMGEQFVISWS
Sequence of Lactase/phlorizin hydrolase (Q02401 868-1928 limits assumed): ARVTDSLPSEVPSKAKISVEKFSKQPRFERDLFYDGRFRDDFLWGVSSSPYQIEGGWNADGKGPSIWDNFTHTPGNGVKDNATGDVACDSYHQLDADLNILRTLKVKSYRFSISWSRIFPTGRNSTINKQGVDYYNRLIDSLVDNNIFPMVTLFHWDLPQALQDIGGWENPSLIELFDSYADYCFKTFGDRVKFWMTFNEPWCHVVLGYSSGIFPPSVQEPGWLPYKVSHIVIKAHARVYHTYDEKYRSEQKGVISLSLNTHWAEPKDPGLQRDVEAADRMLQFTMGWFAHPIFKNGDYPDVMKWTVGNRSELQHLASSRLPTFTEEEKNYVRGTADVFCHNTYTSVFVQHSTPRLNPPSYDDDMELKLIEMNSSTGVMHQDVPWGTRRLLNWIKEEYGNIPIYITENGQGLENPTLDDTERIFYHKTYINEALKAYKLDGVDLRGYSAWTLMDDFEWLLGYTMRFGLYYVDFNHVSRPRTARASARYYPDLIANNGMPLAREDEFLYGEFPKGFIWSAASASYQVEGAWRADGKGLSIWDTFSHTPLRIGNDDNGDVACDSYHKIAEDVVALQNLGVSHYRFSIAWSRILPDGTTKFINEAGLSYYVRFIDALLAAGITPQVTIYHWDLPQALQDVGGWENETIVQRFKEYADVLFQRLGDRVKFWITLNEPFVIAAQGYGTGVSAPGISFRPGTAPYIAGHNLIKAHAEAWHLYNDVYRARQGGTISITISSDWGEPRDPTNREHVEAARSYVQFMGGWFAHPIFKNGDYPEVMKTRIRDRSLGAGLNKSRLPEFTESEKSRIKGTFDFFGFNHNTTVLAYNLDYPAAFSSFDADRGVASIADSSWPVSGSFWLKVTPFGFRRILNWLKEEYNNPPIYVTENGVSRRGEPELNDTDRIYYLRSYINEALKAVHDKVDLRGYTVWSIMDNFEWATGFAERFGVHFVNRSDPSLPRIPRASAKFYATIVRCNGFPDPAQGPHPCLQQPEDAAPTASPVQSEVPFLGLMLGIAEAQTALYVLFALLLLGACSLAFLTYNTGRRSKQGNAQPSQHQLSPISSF

What is called IC50 is the concentration at which inhibition is half-maximal. Lower therefore signals greater potency in that assay. On to `OC[C@H]1NCC[C@@H](O)[C@H]1O`, for which the IC50 result in assay [1], in assay [2], in assay [3], in [4], in assay [5] and in assay [6] was “No inhibition” throughout. Moreover, the IC50 result in assay [7] and in assay [8] was “No inhibition” throughout.
For `OC[C@H]1N[C@H](CO)[C@@H](O)[C@@H]1O`, the IC50 result in assay [1], in assay [2], in assay [4] and in [9] was “No inhibition” each time.
One may read the Ki as the equilibrium dissociation constant of an inhibitor or competing ligand from its target. A low value points to tighter binding. Take `OC[C@H]1NCC[C@H](O)[C@@H]1O`: the IC50 entry in assay [2], in assay [10], in [11], in [12], in [4] and in assay [5] was “No inhibition” each time. Further, in [9], the IC50 entry is on record as “No inhibition”. This molecule also had a Ki in [13] of 1.9 µM.
As to `OC[C@H]1NC[C@H](O)[C@@H](O)[C@@H]1O` (stereo in doubt; 1) [DUVOGLUSTAT], the IC50 result in assay [14] was “No inhibition”; in [15] it was 42 µM; in assay [16] it was “No inhibition”; in assay [17], “No inhibition”; in assay [8] it was “No inhibition”.
Turning to `OC[C@H]1NC[C@H](O)[C@@H](O)[C@@H]1O` (stereo in doubt; 2) [DUVOGLUSTAT], the IC50 entry in assay [18], in [12] and in [19] was “No inhibition” in each case.
Turning to `OC[C@H]1NC[C@H](O)[C@@H](O)[C@@H]1O` (stereo in doubt; 4) [DUVOGLUSTAT], the IC50 result in [6] is “No inhibition”.
With `OC[C@H]1NC[C@H](O)[C@@H](O)[C@@H]1O` [DUVOGLUSTAT], the IC50 result in assay [1], in [2], in assay [10], in assay [3], in [4] and in [5] was “No inhibition” throughout. Further, the IC50 entry in assay [9] was “No inhibition”.
`OC[C@H]1NCC[C@@H](O)[C@@H]1O` [FAGOMINE]: the IC50 result in assay [2] is “No inhibition”; in assay [3] it was “No inhibition”; in [4] it was “No inhibition”; in assay [5], “No inhibition”; in [20], 840 µM; in assay [9] it was “No inhibition”. The same molecule gave an IC50 in [21] of 520 µM.

The values above are taken from ChEMBL document CHEMBL1127386, “Nitrogen-in-the-ring pyranoses and furanoses: structural basis of inhibition of mammalian glycosidases” (J Med Chem, 1994).
